The test system of one series is 2C19. The following applies: 10 μM NBN; corresponding probe reaction; ref Linder et al., 2009; cited from earlier work.
Series [1] is classed as in vivo. The following applies: mice, ABT vs. no ABT.
Series [2] has as its system human liver microsome (HLM). The series can be described thus: In vitro metabolism in human liver microsomes. In kind it is in vitro ADME. The following applies: substrate 6 μM, 60 minutes; for effect of NBN and ketoconazole together on metabolism by HLM: 10 μM NBN + 2 μM ketoconazole. A digest of the protocol: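 Human liver microsomes at 1 mg/mL in 50 mM potassium phosphate (pH 7.4) with 1 mM NADPH and 6 μM substrate; final methanol 0.5% (v/v). Inhibitors came from DMSO stocks (DMSO at most 0.5% v/v). NBN at 10 μM and ketoconazole at 2 μM were added with the substrate. Incubated at 37°C for 1 hour, then extracted and quantitated. Three or more independent experiments.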

The next series concerns the target CYP 3A4 (Homo sapiens, UniProt P08684). Kind of series: Incubation of D or DA with recombinant human CYP 3A4. In kind it is in vitro ADME. Conditions: recombinant 3A4; substrate 6 μM.
The target in a further series is CYP 2C19 (Homo sapiens, UniProt P33261). The series can be described thus: Incubation of D or DA with recombinant human CYP 2C19. In kind it is in vitro ADME. Conditions: for conversion to DOH or metabolites by 2C19 in the absence of NADPH: incubated in the absence of NADPH; for average velocity of 2C19 in the first 10 minutes: recombinant 2C19, substrate 6 μM.
The conditions of series [3]: ref Zhang et al., 2015, cited from earlier work.
The format of series [4] is in vivo, human.
The conditions of series [5]: rats, ref Li et al., 2013b, cited from earlier work.
The conditions of series [6]: rats; ref Song et al., 2011; cited from earlier work.
A further series concerns 3A4. Conditions: 1 μM ketoconazole; corresponding probe reaction; ref Linder et al., 2009; cited from earlier work.

Like-named read-outs stand apart in the source and are kept apart here.

CYP 2C19, sequence (P33261 whole entry): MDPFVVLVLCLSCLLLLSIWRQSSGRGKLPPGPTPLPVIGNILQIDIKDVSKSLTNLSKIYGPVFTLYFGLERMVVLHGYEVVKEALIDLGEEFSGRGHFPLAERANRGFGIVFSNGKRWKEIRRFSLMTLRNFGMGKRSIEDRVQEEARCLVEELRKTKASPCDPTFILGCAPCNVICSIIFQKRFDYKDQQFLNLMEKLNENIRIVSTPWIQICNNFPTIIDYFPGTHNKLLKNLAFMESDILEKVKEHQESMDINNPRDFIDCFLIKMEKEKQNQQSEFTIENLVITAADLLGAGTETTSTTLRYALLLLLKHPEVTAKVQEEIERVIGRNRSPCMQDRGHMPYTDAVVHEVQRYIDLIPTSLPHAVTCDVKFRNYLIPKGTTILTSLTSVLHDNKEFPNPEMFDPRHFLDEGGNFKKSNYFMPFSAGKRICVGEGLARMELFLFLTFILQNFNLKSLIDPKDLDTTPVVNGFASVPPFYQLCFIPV
CYP 3A4, sequence (P08684 whole entry): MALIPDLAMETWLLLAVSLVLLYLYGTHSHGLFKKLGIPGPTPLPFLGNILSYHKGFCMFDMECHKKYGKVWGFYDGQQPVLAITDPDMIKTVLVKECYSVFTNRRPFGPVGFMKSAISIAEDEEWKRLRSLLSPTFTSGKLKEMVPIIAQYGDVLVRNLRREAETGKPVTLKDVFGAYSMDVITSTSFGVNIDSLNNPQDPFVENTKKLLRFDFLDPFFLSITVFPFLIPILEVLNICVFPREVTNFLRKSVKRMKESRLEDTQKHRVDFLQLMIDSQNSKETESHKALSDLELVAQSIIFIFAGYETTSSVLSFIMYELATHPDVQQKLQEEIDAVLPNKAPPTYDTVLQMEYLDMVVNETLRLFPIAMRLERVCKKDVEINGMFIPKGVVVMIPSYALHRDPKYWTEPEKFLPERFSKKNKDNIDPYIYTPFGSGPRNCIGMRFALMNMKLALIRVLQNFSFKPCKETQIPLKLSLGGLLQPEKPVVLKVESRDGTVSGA

For `CCC1(c2ccccc2)NC(=O)N(Cc2ccccc2)C1=O` (single isomer, unassigned; (+)) [NBN, (+)-N-3-benzylnirvanol], the “inhibition of 2C19 activity in HLM” value in the series with 2C19 was 55%.
As for `CC(C)=CC(=O)O[C@H]1Cc2cc3ccc(=O)oc3cc2OC1(C)C` [D, decursin], in series [1] (1 hour after D/DA dose), the “increase of plasma level by ABT pretreatment” value (from here on “increase of plasma level”) was determined as 32 fold and the “increase of prostate content by ABT pretreatment” value (from here on “increase of prostate content”) was 61 fold. In addition, in series [1] (2 hours after D/DA dose), the “increase of plasma level” value was 26 fold and the “increase of prostate content” value worked out at 61 fold. In addition, in series [2], the “effect of NBN and ketoconazole together on metabolism by HLM” value is reported as “additive manner”. The “effect of 2C19 inhibitor NBN on metabolism by HLM” value in series [2] (10 μM NBN, 1 mg/mL HLM) is recorded as “retarded the disappearance of D”. The “average velocity of 3A4 in the first 10 minutes” value at CYP 3A4 is on record as 4 pmol per minute per pmol CYP. On CYP 2C19, the “conversion to DOH or metabolites by 2C19 in the absence of NADPH” value is on record as “not able to convert” and the “average velocity of 2C19 in the first 10 minutes” value is 60 pmol D or DA per minute per pmol CYP.
For `C/C=C(/C)C(=O)O[C@H]1Cc2cc3ccc(=O)oc3cc2OC1(C)C` [DA, decursinol angelate], in [3] (healthy human subjects, single dose), the “variation in the Cmax and AUC0–48h among subjects” value is recorded as at most 60 fold. In series [1] (1 hour after D/DA dose), the “increase of plasma level” value is recorded as 30 fold and the “increase of prostate content” value worked out at 18 fold. In [1] (2 hours after D/DA dose), the “increase of plasma level” value worked out at 30 fold and the “increase of prostate content” value worked out at 48 fold. Also, the “effect of 2C19*17 allele on plasma AUC0–48h” value in series [4] (human subjects by CYP SNP genotype) is “trend of gene-dose effect”. For the same compound, the “plasma AUC0–48h compared among three racial groups (Caucasian, Hispanic, Asian)” value in series [4] (human subjects, Kruskal-Wallis test, p<0.05) was “statistically different among three groups”. Also, in series [2] (2 μM ketoconazole, 1 mg/mL HLM), the “effect of 3A4 inhibitor ketoconazole (KCZ) on metabolism by HLM” value was “greater extent of inhibition of DA conversion to DOH and metabolite N8”. The “effect of NBN and ketoconazole together on metabolism by HLM” value in series [2] is reported as “additive manner”. Besides, the “average velocity of 3A4 in the first 10 minutes” value at CYP 3A4 is listed as 5 pmol per minute per pmol CYP. In addition, on CYP 2C19, the “conversion to DOH or metabolites by 2C19 in the absence of NADPH” value is on record as “not able to convert” and the “average velocity of 2C19 in the first 10 minutes” value is recorded as 60 pmol D or DA per minute per pmol CYP.
On to `CC1(C)Oc2cc3oc(=O)ccc3cc2C[C@@H]1O` [DOH, decursinol], for which, in series [3] (human subjects), the “urinary excretion of free DOH, share of D/DA ingested” value is listed as below 1%. In series [1] (1 hour after D/DA dose), the “increase of plasma level” value is listed as 1.5–2 fold and the “increase of prostate content” value was 1.5–2 fold. For the same compound, in series [1] (2 hours after D/DA dose), the “increase of plasma level” value is 1.5–2 fold and the “increase of prostate content” value was 1.5–2 fold. In series [5] (equal moles by oral gavage), the “AUC of plasma DOH” value was 65012 ng·h/mL and the “AUC ratio, DOH group vs. D/DA group” value is given as ~ 2.4 fold. Further, the “tmax of plasma DOH peak” value in [5] (oral gavage) is given as ~ 0.7 h. Moreover, the “absorption (AUC-oral dose vs. AUC-i.v.)” value in [6] was ~ 45%.
Take `CC(=O)N1CCN(c2ccc(OCC3COC(Cn4ccnc4)(c4ccc(Cl)cc4Cl)O3)cc2)CC1` (centres unmarked) [ketoconazole]: the “inhibition of 3A4 activity in HLM” value in the series with 3A4 is 59%.

The record behind these values is publication PMC4872390 (The American journal of Chinese medicine, 2015).
